Assay results taken from ChEMBL document CHEMBL3098068 (Eur J Med Chem, 2014).

Legend:
[1] = molecular target: Aldo-keto reductase family 1 member B1 (Rattus norvegicus) (UniProt P07943); assay: Inhibition of rat kidney NADPH-dependent aldose reductase assessed as DL-glyceraldehyde conversion to glycerol at 1 uM preincubated for 20 mins followed by NADPH addition measured after 5 mins by UV-Visible spectrophotometric analysis relative to control
Procedure, shortened: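 Enzyme source: supernatant of rat kidney homogenized in ice-cold 50 mM potassium phosphate pH 7.4, centrifuged 12,000 rpm 30 min, stored at -80 °C. Assay mix: 0.1 M potassium phosphate pH 6.2, DL-glyceraldehyde, lithium sulphate, mercaptoethanol. Compound (1 µM in DMSO) preincubated with enzyme 20 min at 37 °C. Blank without NADPH incubated 5 min at 37 °C. NADPH added to start. A340 decrease read. %inhibition = 100-[T/C]×100.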

[2] = molecular target: Aldo-keto reductase family 1 member B1 (Rattus norvegicus, UniProt P07943); assay: (§1) Inhibition of rat kidney NADPH-dependent aldose reductase assessed as DL-glyceraldehyde conversion to glycerol preincubated for 20 mins followed by NADPH addition measured after 5 mins by UV-Visible spectrophotometric analysis
[3] = molecular target: Aldo-keto reductase family 1 member B1 (Rattus norvegicus) (UniProt P07943); assay: as §1

Row | Structure (SMILES) | inhibition [1] [%] | IC50 [2] [nM] | inhibition [3]
1 | N#CC(=C\c1ccco1)/C=C1\SC(=S)NC1=O | < 50 | – | –
2 | CC(C)c1ccc(/C=C(C#N)/C=C2\SC(=S)N(CC(=O)O)C2=O)cc1 | < 50 | – | –
3 | N#CC(=C\c1cccs1)/C=C1\SC(=S)N(c2ccc(C(=O)O)cc2)C1=O | < 50 | – | –
4 | COc1ccc(/C=C(C#N)/C=C2\SC(=S)N(c3ccc(C(=O)O)cc3)C2=O)cc1 | < 50 | – | –
5 | CCc1ccc(/C=C(C#N)/C=C2\SC(=S)NC2=O)cc1 | < 50 | – | –
6 | COc1ccc(/C=C(C#N)/C=C2\SC(=S)N(CC(=O)O)C2=O)cc1 | < 50 | – | –
7 | N#CC(=C\c1ccc(Cl)cc1)/C=C1\SC(=S)N(c2ccc(C(=O)O)cc2)C1=O | < 50 | – | –
8 | N#CC(=C\c1ccc(F)cc1)/C=C1\SC(=S)N(c2ccc(C(=O)O)cc2)C1=O | < 50 | – | –
9 | CC(C)c1ccc(/C=C(C#N)/C=C2\SC(=S)NC2=O)cc1 | < 50 | – | –
10 | CC(C)c1ccc(/C=C(C#N)/C=C2\SC(=S)N(c3ccc(C(=O)O)cc3)C2=O)cc1 | < 50 | – | –
11 | Cc1ccc(/C=C(C#N)/C=C2\SC(=S)N(c3ccc(CC(=O)O)cc3)C2=O)cc1 | < 50 | – | –
12 | Cc1ccc(/C=C(C#N)/C=C2\SC(=S)N(CC(=O)O)C2=O)cc1 | < 50 | – | –
13 | N#CC(=C\c1ccco1)/C=C1\SC(=S)N(CC(=O)O)C1=O | > 50 | 670 | Dose-dependent effect
14 | CCc1ccc(/C=C(C#N)/C=C2\SC(=S)N(CC(=O)O)C2=O)cc1 | < 50 | – | –
15 | COc1ccc(/C=C(C#N)/C=C2\SC(=S)NC2=O)cc1 | < 50 | – | –
16 | N#CC(=C\c1cccc2ccccc12)/C=C1\SC(=S)N(c2ccc(C(=O)O)cc2)C1=O | < 50 | – | –
17 | N#CC(=C\c1ccccc1)/C=C1\SC(=S)N(c2ccc(CC(=O)O)cc2)C1=O | < 50 | – | –
18 | N#CC(=C\c1ccc(C(F)(F)F)cc1)/C=C1\SC(=S)N(CC(=O)O)C1=O | < 50 | – | –
19 | N#CC(=C\c1ccc(F)cc1)/C=C1\SC(=S)NC1=O | < 50 | – | –
20 | N#CC(=C\c1ccc(Br)cc1)/C=C1\SC(=S)N(c2ccc(C(=O)O)cc2)C1=O | < 50 | – | –

Row | Structure (SMILES) | inhibition [1] [%] | IC50 [2] [nM] | inhibition [3]
21 | N#CC(=C\c1ccccc1)/C=C1\SC(=S)N(c2ccc(C(=O)O)cc2)C1=O | > 50 | 220 | Dose-dependent effect
22 | N#CC(=C\c1ccc(F)cc1)/C=C1\SC(=S)N(CC(=O)O)C1=O | < 50 | – | –
23 | N#CC(=C\c1cccs1)/C=C1\SC(=S)N(CC(=O)O)C1=O | < 50 | – | –
24 | N#CC(=C\c1ccccc1)/C=C1\SC(=S)NC1=O | < 50 | – | –
25 | N#CC(=C\c1ccc(Br)cc1)/C=C1\SC(=S)NC1=O | < 50 | – | –
26 | CCc1ccc(/C=C(C#N)/C=C2\SC(=S)N(c3ccc(CC(=O)O)cc3)C2=O)cc1 | < 50 | – | –
27 | N#CC(=C\c1ccccc1)/C=C1\SC(=S)N(CC(=O)O)C1=O | > 50 | 750 | Dose-dependent effect
28 | N#CC(=C\c1ccc(Cl)cc1)/C=C1\SC(=S)N(CC(=O)O)C1=O | < 50 | – | –
29 | N#CC(=C\c1cccs1)/C=C1\SC(=S)NC1=O | > 50 | 860 | Dose-dependent effect
30 | Cc1ccc(/C=C(C#N)/C=C2\SC(=S)N(c3ccc(C(=O)O)cc3)C2=O)cc1 | < 50 | – | –
31 | Cc1ccc(/C=C(C#N)/C=C2\SC(=S)NC2=O)cc1 | > 50 | 690 | Dose-dependent effect
32 | N#CC(=C\c1ccco1)/C=C1\SC(=S)N(c2ccc(C(=O)O)cc2)C1=O | < 50 | – | –
33 | N#CC(=C\c1cccc2ccccc12)/C=C1\SC(=S)NC1=O | < 50 | – | –
34 | N#CC(=C\c1ccc(Cl)cc1)/C=C1\SC(=S)NC1=O | < 50 | – | –
35 | CC(C)c1ccc(/C=C(C#N)/C=C2\SC(=S)N(c3ccc(CC(=O)O)cc3)C2=O)cc1 | < 50 | – | –
36 | COc1ccc(/C=C(C#N)/C=C2\SC(=S)N(c3ccc(CC(=O)O)cc3)C2=O)cc1 | < 50 | – | –
37 | N#CC(=C\c1cccc2ccccc12)/C=C1\SC(=S)N(CC(=O)O)C1=O | < 50 | – | –
38 | N#CC(=C\c1ccc(Br)cc1)/C=C1\SC(=S)N(CC(=O)O)C1=O | < 50 | – | –
39 | CCc1ccc(/C=C(C#N)/C=C2\SC(=S)N(c3ccc(C(=O)O)cc3)C2=O)cc1 | < 50 | – | –
